In experiment [1] the test system is Mycobacterium tuberculosis. The experiment is described as follows: Antimycobacterial activity against Mycobacterium tuberculosis H37Rv by microbroth dilution method. The experiment is classed as functional.
For experiment [2], the target named is T1, dTDP-4-dehydrorhamnose 3,5-epimerase (Mycobacterium tuberculosis (strain CDC 1551 / Oshkosh), UniProt P9WH10).
T1 sequence (P9WH10 whole entry): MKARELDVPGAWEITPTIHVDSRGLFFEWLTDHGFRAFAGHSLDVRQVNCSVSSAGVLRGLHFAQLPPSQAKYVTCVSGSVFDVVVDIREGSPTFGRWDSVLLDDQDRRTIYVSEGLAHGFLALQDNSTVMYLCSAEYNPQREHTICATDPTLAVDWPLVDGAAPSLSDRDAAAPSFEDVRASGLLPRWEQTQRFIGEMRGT
Kind of experiment: Inhibition of Mycobacterium tuberculosis RmlC expressed in Escherichia coli by spectrophotometry. In short, it runs like this: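 96-well absorbance assay at 340 nm (NADPH to NADP) in 200 μl of 50 mM MOPS pH 7.4 with 10% glycerol, 0.01% Triton X-100 and 1 mM MgCl2. Final RmlC 70 nM, RmlD 5 nM, TDP-KDX 200 μM, NADPH 25 μM; compound added in 4 μl DMSO. Reactions were started with RmlC and followed 80 min; IC50 came from initial velocities.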

Experiment [3] in a line: Cytotoxicity against HAEC after 24 hrs. Further details: species or system Homo sapiens. In short, it runs like this:
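Human aortic endothelial cells were seeded at 1000 cells/well in EGM-2 and held 24 hr at 37 °C. They were then exposed 24 hr at 37 °C to a 16-point 2-fold series (final 100 μM to 3 nM) with a DMSO solvent control. Viability was read by CellTiter-Glo luminescence after 10 min, in triplicate.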

In experiment [4] the target is T2, dTDP-4-dehydrorhamnose 3,5-epimerase (Mycobacterium tuberculosis (strain CDC 1551 / Oshkosh)) (UniProt P9WH10).
T2 sequence (whole entry): T1 sequence (P9WH10 whole entry)
The experiment is described as follows: Inhibition of Mycobacterium tuberculosis RmlC expressed in Escherichia coli at 0.25 uM by spectrophotometry.

Experiment [5] deals with T2, dTDP-4-dehydrorhamnose 3,5-epimerase (Mycobacterium tuberculosis (strain CDC 1551 / Oshkosh)). Kind of experiment: Competitive inhibition of Mycobacterium tuberculosis RmlC expressed in Escherichia coli assessed as increase in Km of TDP-KDX. In short, it runs like this:
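Competitive-mode test: TDP-KDX varied 0–100 μM with inhibitor at 0, 0.1, 0.15 and 0.2 μM. Km and Vmax were fitted by non-linear regression. Km(obs) was plotted against inhibitor concentration, and Ki was taken from the slope (Km/Ki, Km as y-intercept).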

For experiment [6] the target is unchanged. The experiment is described as follows: Reversible inhibition of Mycobacterium tuberculosis RmlC expressed in Escherichia coli by time-dependence study. The essentials:
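RmlD, TDP-KDX and NADPH were added, and the NADPH fluorescence decrease was followed over 200 min. Slopes from the later phase were compared with a no-compound control.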

For experiment [7] the target is unchanged. Kind of experiment: Inhibition of Mycobacterium tuberculosis RmlC expressed in Escherichia coli at 5 uM by spectrophotometry.
For experiment [8] the target is unchanged. The experiment is described as follows: Inhibition of Mycobacterium tuberculosis RmlC expressed in Escherichia coli at 0.5 uM by spectrophotometry.
In experiment [9] the target is T3, dTDP-4-dehydrorhamnose 3,5-epimerase /dTDP-4-dehydrorhamnose reductase (Mycobacterium tuberculosis (strain ATCC 25618 / H37Rv), UniProt P9WH09+P9WH11).
T3 sequence (P9WH09 whole entry): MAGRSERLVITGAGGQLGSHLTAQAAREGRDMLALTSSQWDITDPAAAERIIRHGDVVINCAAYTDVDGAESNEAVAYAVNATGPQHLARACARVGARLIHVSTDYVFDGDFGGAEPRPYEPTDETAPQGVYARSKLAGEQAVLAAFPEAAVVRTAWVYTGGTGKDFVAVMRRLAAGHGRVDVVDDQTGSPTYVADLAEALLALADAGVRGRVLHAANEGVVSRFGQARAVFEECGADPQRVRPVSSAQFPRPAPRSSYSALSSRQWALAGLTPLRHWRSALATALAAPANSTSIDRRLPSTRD
T3 sequence (P9WH11 whole entry): T1 sequence (P9WH10 whole entry)
The experiment is described as follows: Inhibition of Mycobacterium tuberculosis RmlC/RmlD expressed in Escherichia coli by spectrophotometry. In short, it runs like this:
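Final RmlC 2.63 × 10−4 μg/μl, RmlD 6.53 × 10−4 μg/μl, NADPH 25 μM, TDP-KDX 200 μM. A 16-point 2-fold series (55 μM to 1.7 nM) was read as the 90-min drop in 340/460 nm fluorescence at 25 °C, in triplicate. IC50 came from a 4-parameter logistic fit.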

Each structure is given as a SMILES string. Values after ≈ are worked out from the molar mass of the structure shown. Active and inactive are the calls of the source. The rule behind the calls is not given here. A value given as a limit tells only on which side of the number the result lay.

Regarding `O=c1[nH]c2ccccc2n1CCCSc1nnc2c3ccccc3n(Cc3ccccc3)c2n1`, in experiment [1], the MIC is greater than 50 µg/mL. In [2], this compound yielded an IC50 of 2900 nM.

For `CCn1c2ccccc2c2nnc(SCCCn3c(=O)[nH]c4ccccc43)nc21`, the IC50 in experiment [3] amounted to 75000 nM; in [2], 200 nM; in experiment [9], 398 nM. In addition, the inhibition in experiment [4] came to 52%; in experiment [7], 83%; in experiment [8], 72%. In experiment [1], this compound gave an MIC of 19 µg/mL (≈ 47 µM). The outcome in [5] was Active. This compound also displayed a Ki in [2] of 100 nM. The inhibition entry in [6] is “Active”.

On to `C=CCn1c2ccc(C)cc2c2nnc(SCCCn3c(=O)[nH]c4ccccc43)nc21`, for which the MIC in [1] came to 25 µg/mL (≈ 58.1 µM). Moreover, in [2], the IC50 is 20000 nM.

The compound `C=CCn1c2ccccc2c2nnc(SCn3c(=O)[nH]c4ccccc43)nc21` had an IC50 in [2] of 10300 nM.

Regarding `O=c1[nH]c2ccccc2n1CCCSc1nnc2c(n1)[nH]c1ccccc12`, the IC50 in experiment [2] was 3300 nM.

The compound `C=CCn1c2ccccc2c2nnc(SCCCn3c(=O)[nH]c4ccccc43)nc21` gave an MIC in experiment [1] of 13 µg/mL (≈ 31.2 µM). In experiment [2], this compound had an IC50 of 120 nM and a Ki of 62 nM.

On to `Cn1c2ccccc2c2nnc(SCCCn3c(=O)[nH]c4ccccc43)nc21`, for which the MIC in experiment [1] came to 9 µg/mL (≈ 23 µM). Moreover, in experiment [2], half-maximal inhibition (IC50) required 500 nM.

As for `CCCn1c2ccccc2c2nnc(SCCCn3c(=O)[nH]c4ccccc43)nc21`, the MIC in [1] was determined as 9 µg/mL (≈ 21.5 µM). This compound displayed an IC50 in experiment [2] of 1250 nM.

`C=CCn1c2ccccc2c2nnc(S(=O)(=O)CCCn3c(=O)[nH]c4ccccc43)nc21` had an IC50 in experiment [2] of 400 nM. This counts as sub-micromolar.

In the case of `CCn1c2ccccc2c2nnc(S(=O)(=O)CCCn3c(=O)[nH]c4ccccc43)nc21`, the midpoint of inhibition in experiment [2], the IC50, lay at 800 nM.

Values taken from ChEMBL document CHEMBL1157710, “Identification of triazinoindol-benzimidazolones as nanomolar inhibitors of the Mycobacterium tuberculosis enzyme TDP-6-deoxy-d-xylo-4-hexopyranosid-4-ulose 3,5-epimerase (RmlC)” (Bioorg Med Chem, 2010).
